Screening data deposited in PubChem by several laboratories.
UBC13 inh – human UBC13 polyubiquitination inhibition; hit rate 0.47% among 330,000; UBC13 polyubiquitin chain formation, TR-FRET; inhibition, % at 20 µM; P61088; in the data active = inhibition above about 45%, passing the limit was not always enough
MEKK3 PB1 HTS – modulators (inhibitors or enhancers) of MEK5 binding to human MEKK3 PB1 domain | bead-based flow cytometry, Alexa488-MEK5 binding to MEKK3; actives lie on both sides; 0 = blocked by unlabeled MEK5, 100 = vehicle | binding response (% of control), % at 10 µM | hit rate 1.4% among 290,000;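 active = binding response more than 3 SD above or below the average of its plate-row segment, actives on both sides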;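 note: Alexa488 bead fluorescence after subtracting the streptavidin-only scavenger bead signal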
Target sequence (Q99759 whole entry, looked up, the tested form may be a part): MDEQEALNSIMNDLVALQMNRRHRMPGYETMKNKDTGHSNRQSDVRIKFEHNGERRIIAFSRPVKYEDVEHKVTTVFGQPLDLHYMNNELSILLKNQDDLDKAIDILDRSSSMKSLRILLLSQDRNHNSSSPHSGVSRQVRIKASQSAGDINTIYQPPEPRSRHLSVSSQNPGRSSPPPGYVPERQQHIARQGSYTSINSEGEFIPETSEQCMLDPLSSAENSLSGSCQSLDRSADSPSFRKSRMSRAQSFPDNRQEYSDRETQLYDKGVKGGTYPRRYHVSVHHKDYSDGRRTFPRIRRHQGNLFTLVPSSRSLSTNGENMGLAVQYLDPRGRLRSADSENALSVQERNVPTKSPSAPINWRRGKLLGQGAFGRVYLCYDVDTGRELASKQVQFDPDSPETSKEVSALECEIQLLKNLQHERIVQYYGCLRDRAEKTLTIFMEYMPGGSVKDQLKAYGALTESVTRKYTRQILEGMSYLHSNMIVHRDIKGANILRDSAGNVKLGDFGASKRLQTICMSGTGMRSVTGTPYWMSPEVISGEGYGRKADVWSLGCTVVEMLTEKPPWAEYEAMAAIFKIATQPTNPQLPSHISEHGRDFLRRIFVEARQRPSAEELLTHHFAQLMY
MEKK2 WT-MEK5 – raises or lowers MEK5 binding to wildtype human MEKK2 PB1 domain. AID 1531. bead flow cytometry, Alexa488-MEK5 binding to MEKK2 WT; actives lie on both sides. binding response (% of control), % at 10 µM. hit rate 1.1% among 290,000; in the data active = binding response below about 67% or above about 130%
Apaf-1 inh – blocks human Apaf-1 apoptosome activity; reconstituted apoptosome caspase-3 activity, DEVD-Rh110 fluorescence; inhibition, % at 20 µM; hit rate 0.71% among 330,000; AID 489030; active = inhibition of at least 40% at 20 µM;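 note: plate controls were DMSO wells for no effect and DEVD-CHO caspase inhibitor wells for full effect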
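Material: reconstituted apoptosome with Apaf-1, cytochrome c, caspase-9, procaspase-3, dATP. Technique: Rh110 fluorescence intensity. Buffer or medium: pH 7.5 Hepes buffer with CHAPS, BSA, DTT. Times: 30 min plus 50 min, RT.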
MEKK2mut PB1 HTS – signal of MEK5 binding to mutant human MEKK2 PB1 domain; bead flow cytometry, Alexa488-MEK5 binding to MEKK2 mutant; percent response, % at 10 µM; hit rate 0.35% among 290,000; AID 1530; in the data active = percent response above about 24%, passing the limit was not always enough
PREPL inh – human PREPL enzyme inhibition; recombinant PREPL, fluorescence polarization activity-based probe; inhibition, % at 5.96 µM; AID 2751; hit rate 0.68% among 320,000; in the data active = inhibition above about 43%;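 note: 0% = enzyme with DMSO and 100% = wells lacking enzyme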
Starred values were filed as active, the others as inactive; ? = inconclusive; . = not tested or not shown; [ ] = remark or other dose. This is a sample that favours compounds with a hit; in the whole collection about 3.1% have one here.

SMILES | UBC13 inh | MEKK3 PB1 HTS | MEKK2 WT-MEK5 | Apaf-1 inh | MEKK2mut PB1 HTS | PREPL inh
O=C(CNC(=O)c1ccccc1)N/N=C/c1cc(Br)ccc1O | -5.2 | 91.0 | 104.0 | -14.5 | 0.0 | -1.1
O=C(Nc1ccc(COc2ccccc2)cc1)Nc1cccc(C(=O)O)c1 | 3.6 | 103.0 | 97.0 | 5.3 | 1.0 | 13.8
O=C(O)COc1ccccc1/C=N/NC(=O)Cc1ccccc1 | -7.2 | 96.0 | -12.0* | 5.7 | -7.0 | 24.4
O=C(/C=C/c1ccc(F)cc1)Nc1cc(S(=O)(=O)N2CCOCC2)ccc1N1CCCC1 | -10.2 | 101.0 | 88.0 | 15.8 | 9.0 | 13.0
Cc1cc(=O)n(C(C)(C)C)c(=O)n1Cc1ccccc1 | 5.4 | 105.0 | 106.0 | 2.7 | 4.0 | 6.5
Cc1nc(N)sc1C(=O)N/N=C/c1ccc([N+](=O)[O-])cc1 | 36.0 | 108.0 | 105.0 | -10.5 | 10.0 | 1.9
O=C1C=C(Nc2cccc3cccnc23)c2ccccc2C1=O | -23.0 | 103.0 | 100.0 | 47.3* | 14.0 | 25.3
COC(=O)CCC(=O)OC1(C)C(=O)C=C2C=C3CCCN3C=C2C1=O (centres undefined) | -41.8 | 97.0 | 101.0 | 16.3 | 3.0 | 10.7
CCCCN(C(=O)C1=CC=CN2CCS(=O)(=O)N=C12)c1ccccc1 | -8.3 | . | . | 2.6 | . | .
COc1ccc(S(=O)(=O)N2CCCC(C(=O)N3CCCC3)C2)cc1OC (centres undefined) | -23.0 | . | . | -7.6 | . | 2.9
Cc1ccc(C)c(S(=O)(=O)N2CCN(C(=O)C3CCN(c4ncnc5sc(C)c(C)c45)CC3)CC2)c1 | -4.5 | . | . | 29.2 | . | 14.6
O=C(O/N=C/c1ccc2c(c1)OCO2)c1ccccc1Cl | 0.7 | 94.0 | 98.0 | 12.6 | -2.0 | 55.4*
O=C(CSc1ccsc1[N+](=O)[O-])N1CCN(c2ccc(Cl)cc2)CC1 | -5.3 | 100.0 | 108.0 | 5.8 | 5.0 | 43.6*
O=S1(=O)N=C(Nc2ccc(N3CCOCC3)cc2)c2ccccc21 | 5.0 | 100.0 | 37.0* | -20.4 | 48.0 | 10.4
CCN(CC(=O)Nc1ccccc1OC)C(=O)CN1C(=O)NC(C)(c2ccc(C)cc2)C1=O (centres undefined) | 6.8 | . | . | 1.4 | . | 8.1
CCN(CC(=O)NC1CCS(=O)(=O)C1)S(=O)(=O)c1ccc(Br)cc1 (centres undefined) | 9.5 | . | . | -8.5 | . | 0.8
CCN1CCc2c(sc(NC(=O)c3ccc4ccccc4c3)c2C(N)=O)C1 | 16.8 | 97.0 | 129.0 | 40.3* | 15.0 | 29.9
Cc1ccsc1C(=O)OC(C)C(=O)Nc1ccc(Cl)cn1 (centres undefined) | -0.5 | . | . | 2.1 | . | -3.4
COC(=O)c1c(-c2ccc(S(C)(=O)=O)cc2)sc2cc(OC)ccc12 | ? | . | . | 11.6 | . | 38.4
CCN(C(=O)Cn1nnc(-c2ccccc2)n1)C1CCS(=O)(=O)C1 (centres undefined) | -3.2 | . | . | 5.7 | . | 5.9
C[N+]1(C)CCC(=C2c3ccccc3CC(=O)c3sccc32)CC1 | -30.0 | 89.0 | 94.0 | 57.3* | -11.0 | 9.6
Cc1ccc(CNC(=O)Cn2cccc2C(=O)c2ccccc2C)cc1 | 10.2 | 102.0 | -1.0* | 0.7 | 5.0 | -10.8
CCC1=NNc2cccc3c(OC)ccc1c23 | -63.6 | 61.0 | 72.0 | 52.1* | -22.0 | 36.4
CCN1/C(=C\C=C2\C(=O)N(c3ccccc3)C(=S)N2C)Sc2ccccc21 | . | 75.0*[inhibitor] | 44.0*[inhibitor] | . | -41.0 | .
Cc1cccc(N2CC(C(=O)NCc3ccco3)CC2=O)c1C (centres undefined) | -4.3 | . | . | 3.7 | . | 19.4
SMILES | UBC13 inh | MEKK3 PB1 HTS | MEKK2 WT-MEK5 | Apaf-1 inh | MEKK2mut PB1 HTS | PREPL inh
CC[C@H](C)[C@@H](C(=O)NCCCCCCCCCCC(=O)N1CCN(C(=O)OC(C)(C)C)CC1)n1cc(CCCCN=C(NC(=O)OC(C)(C)C)NC(=O)OC(C)(C)C)nn1 | 70.9* | . | . | 56.1* | . | 18.1
Nc1nc2c(s1)CCc1c-2cnn1-c1ccccc1 | -5.0 | 100.0 | 96.0 | 92.6* | 3.0 | 33.0
COC(=O)c1sc2cc([N+](=O)[O-])cc(SCC(C)C)c2c1N | -47.6 | 99.0 | 9.0* | 4.7 | 7.0 | -3.5
Cc1nn(CC(=O)NCCCN2CCCC2)c(=O)c2nn(-c3ccccc3)c(C)c12 | 0.2 | 98.0 | 97.0 | 4.0 | -4.0 | 12.6
CCC(C)(C)C1CCC(=NNc2nc3ccccc3[nH]2)CC1 (centres undefined) | -17.1 | 94.0 | 107.0 | 7.2 | 1.0 | 29.1
Cc1ccc(C)c(OCc2cc(C(=O)NC3CCN(Cc4ccccc4)CC3)no2)c1 | 40.5 | 106.0 | 135.0* | 19.9 | 11.0 | -7.1
CCCCNC(=S)NNC(=O)c1ccoc1C | 5.4 | 105.0 | 108.0 | -18.5 | 4.0 | 1.1
COc1ccc(NC(=O)[C@@H]2[C@@H]3C(=O)N(C4CCCCC4)C(=O)[C@@H]3C3c4ccccc4C=CN32)cc1 (some centres undefined) | -24.5 | 101.0 | 103.0 | 51.0* | 5.0 | 18.1
C#CCOCCOCCOCCNc1nc(N2CCN(C(=O)CCCCCCCCCCNC(=O)[C@H]([C@@H](C)CC)n3cc(CCCCN=C(N)N)nn3)CC2)nc(N2CCN(C(=O)CCCCCCCCCCNC(=O)[C@H]([C@@H](C)CC)n3cc(CCCCN=C(N)N)nn3)CC2)n1 | 126.4* | . | . | 41.3* | . | 67.8*
Oc1ccccc1-c1nc2c3ccccc3c3ccccc3c2[nH]1 | . | 107.0 | -12.0* | . | 27.0 | 17.7
COc1cccc(/C=C/c2nc3c(cnn3-c3ccccc3)c(=O)[nH]2)c1 | 0.6 | 87.0 | . | 9.0 | 93.0* | 3.0
COc1cc(/C(C)=N/NC(=O)Cc2c(C)[nH][nH]c2=O)ccc1O | 1.5 | 115.0 | 101.0 | 5.1 | 0.0 | 6.6
CCOC(=O)c1cc(C(C)=O)c(=O)[nH]c1C | -9.1 | 106.0 | 98.0 | -1.9 | 0.0 | 4.6
CCC1CCCCN1CCCNC(=O)Cn1cnc2sc(C)c(S(=O)(=O)N3CC(C)CC(C)C3)c2c1=O (centres undefined) | 3.4 | 101.0 | 135.0* | 32.5 | 26.0* | -14.3
C#CCOCCOCCOCCNc1nc(N2CCN(C(=O)[C@H](CCCCN)n3cc(C(N)COC(=O)C(F)(F)F)nn3)CC2)nc(N2CCN(C(=O)[C@H](CCCCN)n3cc(C(N)CC(C)C)nn3)CC2)n1 (some centres undefined) | . | 101.0 | 150.0* | . | 21.0 | .
NC(=S)N=Nc1c(O)n(CC(=O)Nc2ccccc2)c2ccccc12 | -4.6 | 108.0 | 106.0 | 2.7 | 9.0 | 13.4
CC(=O)Nc1ccc(N=Cc2c(O)c3ccccc3oc2=O)cc1 | 3.5 | 101.0 | 100.0 | -4.6 | -6.0 | .
Cc1[nH]c2ccccc2c1/C=C/C(=O)c1ccccc1 | -8.0 | 150.0* | 16.0* | -2.4 | 180.0* | 14.6
OC(COc1ccc(CNCCc2ccc(C(F)(F)F)cc2)cc1)CN1CCCCC1 (centres undefined) | 28.8 | 107.0 | 150.0* | 2.6 | 2.0 | 25.6
OC(COc1ccc(Br)cc1)CN1CCC(Cc2ccccc2)CC1 (centres undefined) | 11.3 | 103.0 | 135.0* | 14.0 | 17.0 | -8.2
Cc1cccc(C)c1NC(=O)COC(=O)c1c2c(nc3ccccc13)/C(=C\c1ccc3c(c1)OCO3)CCC2 | . | 96.0 | 97.0 | . | -1.0 | 70.7*
Cc1ccc(CNC(=O)C2CCCN(S(=O)(=O)c3ccc(-n4cnnn4)cc3)C2)cc1 (centres undefined) | -1.3 | 102.0 | 94.0 | -6.3 | -3.0 | 3.0
